From ChEMBL document CHEMBL3392995, “Erinacerins C-L, isoindolin-1-ones with α-glucosidase inhibitory activity from cultures of the medicinal mushroom Hericium erinaceus” (J Nat Prod, 2015)

What was measured:
[1] = Inhibition of baker's yeast alpha-glucosidase using p-nitrophenyl-alpha-D-glucopyranoside as substrate incubated with enzyme for 10 mins prior to substrate challenge for 15 mins by microplate reader analysis; design: species or system Saccharomyces cerevisiae
In short: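 Run in 96-well format, read as absorbance at 405 nm. Control used phosphate buffer in place of sample; blank used phosphate buffer in place of α-glucosidase. Inhibition (%) = [(ODcontrol − ODcontrol blank) − (ODtest − ODtest blank)]/(ODcontrol − ODcontrol blank) × 100. Acarbose served as positive control. Means of three independent experiments, each in triplicate.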

A549 = test: Cytotoxicity against human A549 cells after 72 hrs by MTT assay; type: functional, cell-based; details: A549, 72 h
In short: (§1)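 MTT read-out of cell viability in A549 (human lung adenocarcinoma) and HeLa (cervical cancer) cells. Values are means of three independent experiments, each run in triplicate.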

HeLa = test: Cytotoxicity against human HeLa cells after 72 hrs by MTT assay; type: functional, cell-based; in short: as §1

COC(=O)C/C=C(\C)CCc1c(O)cc2c(c1O)CN([C@@H](Cc1ccccc1)C(=O)OC)C2=O
IC50 [1]: 19.8 µM
IC50 (A549): > 100 µM
IC50 (HeLa): > 100 µM

O=C(O)[C@H](Cc1ccccc1)N1Cc2ccccc2C1=O
IC50 [1]: > 200 µM
IC50 (A549): > 100 µM
IC50 (HeLa): > 100 µM

C/C(=C\Cc1c(O)cc2c(c1O)CN(CCO)C2=O)CC/C=C(\C)C(=O)O
IC50 [1]: 24.2 µM
IC50 (A549): > 100 µM
IC50 (HeLa): > 100 µM

O=C(O)[C@@H](Cc1ccccc1)N1Cc2ccccc2C1=O
IC50 [1]: > 200 µM
IC50 (A549): > 100 µM
IC50 (HeLa): > 100 µM

COC(=O)CC/C(C)=C/Cc1c(O)cc2c(c1O)CNC2=O
IC50 [1]: 145 µM
IC50 (A549): > 100 µM
IC50 (HeLa): > 100 µM

C/C(=C\Cc1c(O)cc2c(c1O)CN([C@H](C(=O)O)C(C)C)C2=O)CC/C=C(\C)C(=O)O
IC50 [1]: 12.8 µM
IC50 (A549): > 100 µM
IC50 (HeLa): > 100 µM

C[C@H]1O[C@H](O[C@H]2[C@H](O)[C@@H](O)[C@@H](O[C@H]3[C@H](O)[C@@H](O)C(O)O[C@@H]3CO)O[C@@H]2CO)[C@H](O)[C@@H](O)[C@@H]1N[C@H]1C=C(CO)[C@@H](O)[C@H](O)[C@H]1O (some centres undefined) [ACARBOSE]
IC50 [1]: 383 µM

C/C(=C\Cc1c(O)cc2c(c1O)CNC2=O)CC/C=C(\C)C(=O)O
IC50 [1]: > 200 µM
IC50 (A549): > 100 µM
IC50 (HeLa): > 100 µM

COC(=O)CC/C(C)=C/Cc1c(O)cc2c(c1O)CN(CCO)C2=O
IC50 [1]: 97.8 µM
IC50 (A549): > 100 µM
IC50 (HeLa): > 100 µM

CC(C)[C@@H](C(=O)O)N1Cc2ccccc2C1=O
IC50 [1]: > 200 µM
IC50 (A549): 89.7 µM
IC50 (HeLa): > 100 µM

COC(=O)CC/C(C)=C/Cc1c(O)cc2c(c1O)CN([C@@H](Cc1ccccc1)C(=O)OC)C2=O
IC50 [1]: 15.5 µM
IC50 (A549): 89.7 µM
IC50 (HeLa): > 100 µM

CC[C@H](C)[C@@H](C(=O)O)N1Cc2ccccc2C1=O
IC50 [1]: > 200 µM
IC50 (A549): > 100 µM
IC50 (HeLa): > 100 µM

CC[C@H](C)[C@@H](C(=O)O)N1Cc2c(cc(O)c(C/C=C(\C)CC/C=C(\C)C(=O)O)c2O)C1=O
IC50 [1]: 39.6 µM
IC50 (A549): > 100 µM
IC50 (HeLa): > 100 µM

COC(=O)C/C=C(\C)CCc1c(O)cc2c(c1O)CN(CCO)C2=O
IC50 [1]: 18.6 µM
IC50 (A549): 96.1 µM
IC50 (HeLa): > 100 µM

COc1cc2c(c(O)c1C/C=C(\C)CCC=C(C)C)CN(CCc1ccccc1)C2=O
IC50 [1]: 5.3 µM
IC50 (A549): 49 µM
IC50 (HeLa): 40.5 µM

CC(C)[C@H](C(=O)O)N1Cc2ccccc2C1=O
IC50 [1]: > 200 µM
IC50 (A549): 41.5 µM
IC50 (HeLa): > 100 µM

COC(=O)C/C=C(\C)CCc1c(O)cc2c(c1O)CNC2=O
IC50 [1]: 10.3 µM
IC50 (A549): > 100 µM
IC50 (HeLa): > 100 µM
